Tests used:
[1] = organism: Homo sapiens; experiment: Selectivity ratio of IC50 for CDK2 (unknown origin) by ATP competitive binding assay to IC50 for N-terminal GST-tagged human recombinant HPK1 (1 to 346 residues ) expressed in baculovirus-infected Sf9 cells by HTRF lanthascreen binding assay
Procedure, shortened: (§1)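 Ratio of off-target kinase IC50 (JAK1, JAK2 or CDK2) to HPK1 IC50. The off-target kinase assays were run at ATP approximately equal to Km(ATP). HPK1 IC50 came from the tracer-displacement assay with tracer at approximately Kd(tracer).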

[2] = organism: Homo sapiens; experiment: Selectivity ratio of IC50 for JAK2 (unknown origin) by ATP competitive binding assay to IC50 for N-terminal GST-tagged human recombinant HPK1 (1 to 346 residues ) expressed in baculovirus-infected Sf9 cells by HTRF lanthascreen binding assay; procedure, shortened: as §1
[3] = molecular target: T1, Mitogen-activated protein kinase kinase kinase kinase 1 (Homo sapiens, UniProt Q92918); experiment: Displacement of Tracer 222 from N-terminal GST-tagged human recombinant HPK1 (1 to 346 residues ) expressed in baculovirus-infected Sf9 cells incubated for 1 hr by HTRF lanthascreen binding assay
Procedure, shortened: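 Binding (tracer-displacement) format run with tracer at a concentration approximately equal to its Kd; IC50 derived from displacement.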
Target sequence in this assay (Q92918 whole entry, the tested form may be a part): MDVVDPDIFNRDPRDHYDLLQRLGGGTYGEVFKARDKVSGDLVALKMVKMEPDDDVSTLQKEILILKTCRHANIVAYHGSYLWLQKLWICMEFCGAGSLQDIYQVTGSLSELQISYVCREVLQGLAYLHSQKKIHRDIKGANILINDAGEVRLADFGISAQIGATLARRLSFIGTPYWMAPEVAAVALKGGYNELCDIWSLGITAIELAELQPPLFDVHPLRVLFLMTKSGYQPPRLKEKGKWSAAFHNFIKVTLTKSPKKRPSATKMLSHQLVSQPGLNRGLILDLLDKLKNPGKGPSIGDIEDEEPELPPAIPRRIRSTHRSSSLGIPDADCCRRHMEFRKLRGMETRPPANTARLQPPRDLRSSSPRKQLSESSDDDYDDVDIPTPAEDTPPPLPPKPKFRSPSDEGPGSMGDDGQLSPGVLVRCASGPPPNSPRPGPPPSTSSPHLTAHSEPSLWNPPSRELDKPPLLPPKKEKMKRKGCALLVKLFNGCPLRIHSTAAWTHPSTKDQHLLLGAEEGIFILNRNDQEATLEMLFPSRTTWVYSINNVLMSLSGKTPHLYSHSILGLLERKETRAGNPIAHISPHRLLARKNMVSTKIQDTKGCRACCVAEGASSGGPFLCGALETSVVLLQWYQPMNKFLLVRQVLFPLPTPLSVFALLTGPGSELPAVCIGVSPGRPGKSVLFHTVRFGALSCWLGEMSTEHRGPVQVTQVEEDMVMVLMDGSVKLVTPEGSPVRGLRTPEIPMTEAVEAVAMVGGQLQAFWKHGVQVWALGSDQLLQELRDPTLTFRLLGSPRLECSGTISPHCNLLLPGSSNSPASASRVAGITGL

[4] = organism: Homo sapiens; experiment: Selectivity ratio of IC50 for JAK1 (unknown origin) by ATP competitive binding assay to IC50 for N-terminal GST-tagged human recombinant HPK1 (1 to 346 residues ) expressed in baculovirus-infected Sf9 cells by HTRF lanthascreen binding assay; procedure, shortened: as §1
[5] = Volume of distribution in Wistar Han rat at 0.5 mg/kg, iv or 0.5 mg/kg, po; format: ADME, organism-based; details: in vivo
Procedure, shortened: (§2)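 Male Wistar Han rats given 0.5 mg/kg intravenously and 0.5 mg/kg orally, both as solutions in DMSO/PEG400/H2O. Plasma clearance, volume of distribution, half-life and oral bioavailability determined. Unbound parameters correct for plasma protein binding.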

[6] = Half life in Wistar Han rat at 0.5 mg/kg, iv or 0.5 mg/kg, po; format: ADME, organism-based; details: in vivo; procedure, shortened: as §2
[7] = Oral bioavailability in Wistar Han rat at 0.5 mg/kg; format: ADME, organism-based; details: in vivo; procedure, shortened: as §2
[8] = molecular target: T1, Mitogen-activated protein kinase kinase kinase kinase 1; experiment: Inhibition of HPK1 in human PBMC assessed as unbound concentration required for inhibition of SLP76 phosphorylation by ELISA corrected to binding to 10% FBS
Procedure, shortened: (§3)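 Target-engagement assay in human peripheral blood mononuclear cells with ELISA readout of SLP76 phosphorylation. Total-cell IC50 reported. Unbound IC50 obtained by correcting for compound binding to the 10% FBS present in the assay medium.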
Target sequence in this assay (Q92918 whole entry, looked up, the tested form may be a part): as the sequence (Q92918 whole entry, the tested form may be a part) above

[9] = Total Plasma clearance in Wistar Han rat at 0.5 mg/kg, iv or 0.5 mg/kg, po; format: ADME, organism-based; procedure, shortened: as §2
[10] = Apparent permeability of compound in dog MDCKII cells; format: ADME, cell-based, Canis lupus familiaris, MDCK-II; details: MDCK
[11] = Unbound clearance in Wistar Han rat at 0.5 mg/kg, iv or 0.5 mg/kg, po; format: ADME, organism-based; details: in vivo; procedure, shortened: as §2
[12] = molecular target: T1, Mitogen-activated protein kinase kinase kinase kinase 1; experiment: Inhibition of HPK1 in human PBMC assessed as inhibition of SLP76 phosphorylation by ELISA; procedure, shortened: as §3
Target sequence in this assay (Q92918 whole entry, the tested form may be a part): as above

[13] = Volume of distribution in Wistar Han rat at 0.1 mg/kg, iv; format: ADME, organism-based; details: in vivo
Procedure, shortened: (§4)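 Male Wistar Han rats dosed intravenously at 0.1 mg/kg, given as a solution in DMSO/PEG400/H2O. Plasma PK parameters derived: total plasma clearance, volume of distribution, mean residence time and half-life. Unbound clearance accounts for plasma protein binding.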

[14] = Half life in Wistar Han rat at 0.1 mg/kg, iv; format: ADME, organism-based; details: in vivo; procedure, shortened: as §4
[15] = Total Plasma clearance in Wistar Han rat at 0.1 mg/kg, iv; format: ADME, organism-based; procedure, shortened: as §4
[16] = Unbound clearance in Wistar Han rat at 0.1 mg/kg, iv; format: ADME, organism-based; details: in vivo; procedure, shortened: as §4
[17] = Mean residence time in Wistar Han rat at 0.1 mg/kg, iv; format: ADME, organism-based; details: in vivo; procedure, shortened: as §4
[18] = Unbound volume of distribution in Wistar Han rat at 0.5 mg/kg, iv or 0.5 mg/kg, po; format: ADME, organism-based; details: in vivo; procedure, shortened: as §2
[19] = Mean residence time in Wistar Han rat at 2 mg/kg, iv; format: ADME, organism-based; details: in vivo
Procedure, shortened: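 Male Wistar Han rats received a single intravenous dose of 2 mg/kg, formulated as a solution in 30% captisol/70% water. Mean residence time derived from plasma concentration–time data.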

SMILES	Ratio IC50 [1]	Ratio IC50 [2]	IC50 [3] [nM]	Ratio IC50 [4]	also measured
COc1cccc(F)c1-c1cc2c(cn1)cnn2-c1cc(Cl)cc(N2CCN(C)CC2)n1	597	134	1.8	347	
COc1cccc(F)c1-c1cc2c(cn1)cnn2-c1cccc(N2CC(N)C2)n1	10	24	32	59	
Cc1cccc(F)c1-c1cc2c(cn1)cnn2-c1cnn(C)c1			1090		
CCOc1cccc(F)c1-c1cc2c(cn1)cnn2-c1ccc(N2CCN(C)CC2)cc1	18	18	557	18	
COC(=O)N1CCN(c2cccc(-n3ncc4cnc(-c5c(F)cccc5OC)cc43)n2)CC1	11	5	32	65	
COc1cccc(F)c1-c1cc2c(cn1)cnn2-c1cccc(N2C[C@@H]3C[C@H]2CN3C)n1	61	599	1.9	5190	Vd [5]: 0.5 L/kg; half-life [6]: 1.8 h; bioavailability [7]: > 100%; fIC50 [8]: 1.1 µM; clearance [9]: 4.2 mL/min/kg; Papp [10]: 34 ×10⁻⁶ cm/s; CL free [11]: 2962 mL/min/kg; IC50 [12]: 4300 nM
COc1cccc(F)c1-c1cc2c(cn1)cnn2-c1cccc(N2CC[C@H](N(C)C)C2)n1	281	393	1.2	3070	Vd [13]: 0.3 L/kg; half-life [14]: 1.2 h; clearance [15]: 4.8 mL/min/kg; Papp [10]: 30 ×10⁻⁶ cm/s; IC50 [12]: > 10000 nM
Cc1cccc(C)c1-c1cc2c(cn1)cnn2-c1ccc(N2CCN(C)CC2)cc1	35	35	284	35	
COc1cccc(F)c1-c1cc2c(cn1)cnn2-c1cccc(N2CC3(CCCNC3)C2)n1	45	177	13	792	
CNC1CCc2c1ccc(F)c2-c1cc2c(cn1)cnn2-c1ccc(N2CCN(C)CC2)cc1 (racemic)	52	52	193	52	
COc1cccc(F)c1-c1cc2c(cnn2-c2cccc(N3CCN(C)CC3)n2)cc1C#N	115	130	2	1320	Vd [13]: 2.3 L/kg; CL free [16]: 19913 mL/min/kg; half-life [14]: 3.1 h; clearance [15]: 12 mL/min/kg; Papp [10]: < 14 ×10⁻⁶ cm/s; IC50 [12]: > 10000 nM
COc1cccc(-n2ncc3cnc(-c4c(F)cccc4OC)cc32)n1	5	21	103	97	
CN1CCN(c2cc(-c3n[nH]c4cnc(-c5cnn6c5CCC6)cc34)ccn2)CC1		32	15	45	Vd [13]: 15 L/kg; clearance [15]: 130 mL/min/kg; MRT [17]: 1.9 h
Cc1cccc(F)c1-c1ccc2cnn(-c3ccc(N4CCN(C)CC4)cc3)c2c1			1470		
C[C@@H]1CN(c2cc(-n3ncc4ccc(-c5cnn6c5OCCC6)cc43)ccn2)C[C@H](C)N1C		7	1460	7	Vd [13]: 1.4 L/kg; clearance [15]: 8.7 mL/min/kg; MRT [17]: 2.6 h
CNC(=O)N1CCN(c2cccc(-n3ncc4cnc(-c5c(F)cccc5OC)cc43)n2)CC1	30	32	11	311	
COc1cccc(F)c1-c1cc2c(cn1)cnn2-c1cccc(N2CCOCC2)n1	12	18	34	92	
CNC1CCN(c2cccc(-n3ncc4cnc(-c5c(F)cccc5OC)cc43)n2)CC1	8.5	90	17	112	
COc1cccc(F)c1-c1cc2c(cn1)cnn2-c1cccc(N2CCN(C)CC2)n1	44	135	2.6	751	Vd [13]: 1.1 L/kg; CL free [16]: 2171 mL/min/kg; half-life [14]: 2.3 h; clearance [15]: 9.4 mL/min/kg; fIC50 [8]: 0.6 µM; Papp [10]: 28 ×10⁻⁶ cm/s; IC50 [12]: 8000 nM
COc1cccc(F)c1-c1cc2c(cn1)cnn2-c1ccnc(N2CCN(C)CC2)c1	167	61	60	167	

SMILES	Ratio IC50 [1]	Ratio IC50 [2]	IC50 [3] [nM]	Ratio IC50 [4]	also measured
COc1cccc(F)c1-c1cc2c(cn1)cnn2-c1cccc(N2CC3CCC(C2)N3C)n1	61	1450	1.1	8960	Vd [5]: 2.3 L/kg; half-life [6]: 2.1 h; bioavailability [7]: 67%; fIC50 [8]: 0.3 µM; clearance [9]: 19 mL/min/kg; Papp [10]: 26 ×10⁻⁶ cm/s; CL free [11]: 1197 mL/min/kg; Vdu [18]: 143 L/kg; IC50 [12]: 4000 nM
COc1cccc(F)c1-c1cc2c(cn1)cnn2-c1cccc(N2CCN(C)CC2)c1		25	408	25	
COc1ccncc1-c1ccc2cnn(-c3ccnc(N4CCOCC4)c3)c2c1		4	2200	4	Vd [13]: 2.1 L/kg; clearance [15]: 31 mL/min/kg; MRT [19]: 1.2 h
Cc1cccc(F)c1-c1cc2c(cn1)cnn2-c1ccc(N2CCN(C)CC2)cc1	83	83	121	83	
COc1cccc(F)c1-c1cc2c(cn1)cnn2-c1cccc(N2CCNCC2)n1	29	204	3.8	446	
Cc1ccccc1-c1cc2c(cn1)cnn2-c1ccc(N2CCN(C)CC2)cc1		24	410	24	
COc1cccc(F)c1-c1cc2c(cn1)cnn2-c1cccc(N)n1			518		
CN1CCN(c2ccc(-n3ncc4cnc(-c5ccccc5)cc43)cc2)CC1		12	826	12	
COc1cccc(F)c1-c1cc2c(cn1)cnn2-c1cccc(N2CCCCC2)n1	43	26	40	252	
COc1cccc(F)c1-c1cc2c(cn1)cnn2-c1cccc(N2CCCC2)n1			109		
CN1CCN(c2cc(-c3n[nH]c4ccc(-c5cnn6c5CCC6)cc34)ccn2)CC1		1110	9.1	205	Vd [13]: 7.1 L/kg; clearance [15]: 117 mL/min/kg; MRT [17]: 1 h
Cc1cccc(F)c1-c1cc2c(cnn2-c2ccc(N3CCN(C)CC3)cc2)cc1C#N	357		28	357	Vd [13]: 18 L/kg; half-life [14]: 2.2 h; clearance [15]: 151 mL/min/kg; Papp [10]: < 8 ×10⁻⁶ cm/s; IC50 [12]: > 10000 nM
COc1cccc(F)c1-c1cc2c(cn1)cnn2-c1cccc(N2CCCC2=O)n1			213		
COc1cccc(F)c1-c1cc2c(cn1)cnn2-c1ccnc(N2CCN(C)CC2)n1	10	125	6.7	1480	
COc1cccc(F)c1-c1cc2c(cn1)cnn2-c1ccc(N2CCOCC2)cc1		99	101	99	
COc1ccncc1-c1cc2c(cn1)cnn2-c1ccc(N2CCN(C)CC2)cc1	4	83	120	83	
COc1cccc(F)c1-c1cc2c(cn1)cnn2-c1ccc(N2CCN(C)CC2)cc1	112	112	89	112	
COc1cccc(F)c1-c1cc2c(cn1)cnn2-c1ccccc1		10	1050	10	
COc1cccc(F)c1-c1cc2c(cn1)cnn2-c1ccc(N2CCN(C)CC2)cn1	77	61	31	95	
